Results on two molecules are retold here after ChEMBL document CHEMBL1240390, “Activity of dalbavancin against Bacillus anthracis in vitro and in a mouse inhalation anthrax model” (Antimicrob Agents Chemother, 2010).

Values after ≈ are worked out from the molar mass of the structure shown. Some results are limits rather than exact numbers.

A short description of data set [1]: AUC (0-infinity) in ICR mouse at 20 mg/kg, ip. More on the design: time infinity, dose 20 mg/kg, route intraperitoneal. In kind it is ADME, organism-based. As to conditions: plasma. In short, it runs like this: (§1)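 Female ICR mice, 23 to 27 g, given single 5 or 20 mg/kg doses i.p. or i.v. (tail vein) in 5% glucose. Plasma was taken by cardiac puncture under halothane at 0.08 to 144 h, with 3 mice per route, dose and time point. Total drug was measured by microbiological agar diffusion assay; parameters came from noncompartmental analysis.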

Data set [2] has as its system Bacillus anthracis. Put plainly: Antimicrobial activity against Bacillus anthracis str. Ames infected in BALB/c mouse prophylaxis model assessed as mouse survival at 60 mg/kg, ip administered 36 hrs post infection every 36 hrs for 14 days measured after 42 days. As to conditions: route intraperitoneal. In kind it is functional.
Data set [3] deals with Mus musculus. Put plainly: T>MIC in ICR mouse at 5 mg/kg, ip. As to conditions: in vivo. Details: dose 5 mg/kg, route intraperitoneal. In kind it is ADME, organism-based.
In data set [4] the test system is Mus musculus. Kind of data set: fAUC in ICR mouse at 5 mg/kg, ip. The format is ADME, organism-based. Details: dose 5 mg/kg, route intraperitoneal. As to conditions: in vivo.
In data set [5] the test system is Bacillus anthracis. Put plainly: Antimicrobial activity against Bacillus anthracis str. Ames after 18-24 hrs by broth microdilution method. In kind it is functional.
A short description of data set [6]: Ratio of fAUC in ICR mouse at 20 mg/kg, ip to MIC against Bacillus anthracis Ames. The format is functional. Conditions: route intraperitoneal. In short, it runs like this:
(§2)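 Female ICR mice (23 to 27 g) received a single i.p. dose of 5 or 20 mg/kg in 5% glucose. Plasma was taken by cardiac puncture from 0.08 to 144 h, with 3 mice per dose and time point. Total drug was measured by microbiological agar diffusion, and parameters were derived noncompartmentally. Free values assume 1.6% unbound and are divided by the Ames-strain MIC.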

Data set [7] concerns Bacillus anthracis. Kind of data set: Antimicrobial activity against Bacillus anthracis str. Ames infected in BALB/c mouse assessed as mouse survival at 30 mg/kg, ip bid administered 24 hrs post infection for 14 days measured after 42 days. In kind it is functional. Conditions: route intraperitoneal.
The test system of data set [8] is Mus musculus. Put plainly: fCmax in ICR mouse at 5 mg/kg, ip after 2 hrs. In kind it is ADME, organism-based. Details: dose 5 mg/kg, route intraperitoneal. Conditions: in vivo.
A short description of data set [9]: Half life in ICR mouse at 20 mg/kg, ip. More on the design: dose 20 mg/kg, route intraperitoneal. In kind it is ADME, organism-based. As to conditions: in vivo. The gist of the method: as §1
The subject of data set [10] is Mus musculus. Put plainly: fCmax in ICR mouse at 20 mg/kg, ip after 2 hrs. In kind it is ADME, organism-based. Details: dose 20 mg/kg, route intraperitoneal. Conditions: in vivo.
Data set [11] in a line: Ratio of fAUC in ICR mouse at 5 mg/kg, ip to MIC against Bacillus anthracis Ames. In kind it is functional. Conditions: route intraperitoneal. The gist of the method:
as §2

The subject of data set [12] is Bacillus anthracis. Put plainly: Antimicrobial activity against Bacillus anthracis str. Ames infected in BALB/c mouse prophylaxis model assessed as mouse survival at 60 mg/kg, ip administered 48 hrs post infection every 36 hrs for 14 days measured after 42 days. As to conditions: route intraperitoneal. The format is functional.
The subject of data set [13] is Bacillus anthracis. Kind of data set: Antimicrobial activity against Bacillus anthracis str. Ames infected in BALB/c mouse prophylaxis model assessed as mouse survival at 120 mg/kg, ip administered 48 hrs post infection every 72 hrs for 14 days measured after 42 days. The format is functional. Conditions: route intraperitoneal.
For data set [14], the system named is Bacillus anthracis. Kind of data set: Antimicrobial activity against Bacillus anthracis str. Ames infected in BALB/c mouse prophylaxis model assessed as mouse survival at >=30 mg/kg, ip administered 24 hrs post infection every 36 hrs for 14 days measured after 42 days. In kind it is functional.
The test system of data set [15] is Mus musculus. Kind of data set: fAUC in ICR mouse at 20 mg/kg, ip. The format is ADME, organism-based. More on the design: dose 20 mg/kg, route intraperitoneal. As to conditions: in vivo.
Data set [16] in a line: AUC (0-infinity) in ICR mouse at 20 mg/kg, iv. In kind it is ADME, organism-based. Details: time infinity, dose 20 mg/kg, route intravenous. As to conditions: plasma. The gist of the method:
as §1

Data set [17] can be described thus: Plasma concentration in ICR mouse at 20 mg/kg, ip after 6 days. In kind it is ADME, organism-based. Details: dose 20 mg/kg, route intraperitoneal. In short, it runs like this: as §1
Data set [18] in a line: Ratio of fCmax in ICR mouse at 5 mg/kg, ip after 2 hrs to MIC for Bacillus anthracis Ames. The format is functional. Conditions: route intraperitoneal. The gist of the method: as §2
Data set [19] relates to Bacillus anthracis. Kind of data set: Antimicrobial activity against Bacillus anthracis after 18-24 hrs by broth microdilution method. The format is functional.
The nature of data set [20]: Half life in ICR mouse at 5 mg/kg, ip. In kind it is ADME, organism-based. Details: dose 5 mg/kg, route intraperitoneal. Conditions: in vivo. The gist of the method:
as §1

The nature of data set [21]: AUC (0-infinity) in ICR mouse at 5 mg/kg, ip. The format is ADME, organism-based. More on the design: dose 5 mg/kg, route intraperitoneal, time infinity. As to conditions: plasma. The gist of the method: as §1
Data set [22] in a line: AUC in patient with skin and soft tissue infections at 1000 mg, iv after 7 days. The format is ADME, organism-based. Conditions: human, plasma.
In data set [23] the test system is Bacillus anthracis. Put plainly: Antimicrobial activity against Bacillus anthracis str. Ames infected in BALB/c mouse prophylaxis model assessed as mouse survival at >=15 mg/kg, ip administered 24 hrs post infection every 36 hrs for 14 days measured after 42 days. In kind it is functional.
A short description of data set [24]: Cmax in ICR mouse at 5 mg/kg, ip after 2 hrs. More on the design: dose 5 mg/kg, route intraperitoneal. The format is ADME, organism-based. Conditions: in vivo. In short, it runs like this:
as §1

Data set [25] has as its system Bacillus anthracis. Put plainly: Antimicrobial activity against Bacillus anthracis str. Ames infected in BALB/c mouse prophylaxis model assessed as mouse survival at 120 mg/kg, ip administered 36 hrs post infection every 72 hrs for 14 days measured after 42 days. The format is functional. As to conditions: route intraperitoneal.
Data set [26] is described as follows: Cmax in ICR mouse at 20 mg/kg, ip after 2 hrs. The format is ADME, organism-based. More on the design: dose 20 mg/kg, route intraperitoneal. As to conditions: in vivo. The gist of the method:
as §1

The nature of data set [27]: Ratio of fCmax in ICR mouse at 20 mg/kg, ip single dose after 2 hrs to MIC for Bacillus anthracis Ames. The format is functional. As to conditions: route intraperitoneal. In short, it runs like this:
as §2

For data set [28], the system named is Mus musculus. Put plainly: T>MIC in ICR mouse at 20 mg/kg, ip. As to conditions: in vivo. Details: dose 20 mg/kg, route intraperitoneal. The format is ADME, organism-based.
The nature of data set [29]: AUC (0-infinity) in ICR mouse at 5 mg/kg, iv. In kind it is ADME, organism-based. Details: time infinity, dose 5 mg/kg, route intravenous. Conditions: plasma. In short, it runs like this: as §1

On to `CN[C@H]1C(=O)N[C@@H]2Cc3ccc(cc3)Oc3cc4cc(c3O[C@@H]3O[C@H](C(=O)O)[C@@H](O)[C@H](O)[C@H]3NC(=O)CCCCCCCCC(C)C)Oc3ccc(cc3Cl)[C@@H](O)[C@@H]3NC(=O)[C@H](NC(=O)[C@@H]4NC(=O)[C@@H](NC2=O)c2cc(cc(O)c2Cl)Oc2cc1ccc2O)c1ccc(O)c(c1)-c1c(O[C@H]2O[C@H](CO)[C@@H](O)[C@H](O)[C@@H]2O)cc(O)cc1[C@@H](C(=O)NCCCN(C)C)NC3=O` [DALBAVANCIN], for which the AUC(0-inf) was 848 µg·h/mL in data set [1], 1070 µg·h/mL in data set [16], 176 µg·h/mL in data set [21] and 200 µg·h/mL in data set [29]. Moreover, the Activity was determined as 70% in the data set on Bacillus anthracis [2]; 100% in the data set on Bacillus anthracis [7]; 70% in the data set on Bacillus anthracis [12]; 70% in the data set on Bacillus anthracis [13]; 80% in the data set with Bacillus anthracis [14]; 80% in the data set with Bacillus anthracis [23]. The Activity with Bacillus anthracis [25] is given as 70%. Further, the “T>MIC” value in the data set with Mus musculus [3] was 17.8 h; in the data set on Mus musculus [28], 38 h. The figures for the fAUC in the data set on Mus musculus [4] and in the data set on Mus musculus [15] were 2.8 µg·h/mL and 13.6 µg·h/mL, respectively. For the same molecule, the MIC against Bacillus anthracis [5] was 0.06 µg/mL (≈ 0.033 µM). Also, the Ratio is 227 in [6], 46.7 in data set [11], 4 in data set [18] and 19 in data set [27]. Moreover, the values for the fCmax with Mus musculus [8] and with Mus musculus [10] were 0.24 mg/L and 1.14 mg/L, respectively. The half-life in data set [9] and in data set [20] was 53.4 h throughout. In [17], this molecule showed a concentration at 144 h not below 400 ng/mL. In the data set with Bacillus anthracis [19], this molecule had an MIC50 of 0.06 µg/mL (≈ 0.033 µM). Also, the MIC90 with Bacillus anthracis [19] was found to be 0.25 µg/mL (≈ 0.138 µM). This molecule also came in with an AUC at 168 h in data set [22] of 756 µg·h/mL. Also, the Cmax in data set [24] amounted to 15200 ng/mL; in data set [26] it was 71300 ng/mL.
`CN[C@H](CC(C)C)C(=O)N[C@H]1C(=O)N[C@@H](CC(N)=O)C(=O)N[C@H]2C(=O)N[C@H]3C(=O)N[C@H](C(=O)N[C@H](C(=O)O)c4cc(O)cc(O)c4-c4cc3ccc4O)[C@H](O)c3ccc(c(Cl)c3)Oc3cc2cc(c3O[C@@H]2O[C@H](CO)[C@@H](O)[C@H](O)[C@H]2O[C@H]2C[C@](C)(N)[C@H](O)[C@H](C)O2)Oc2ccc(cc2Cl)[C@H]1O` [VANCOMYCIN] registered a minimal inhibitory concentration (MIC) against Bacillus anthracis [19] of 2 µg/mL (≈ 1.38 µM).
